# High-throughput results (PubChem)
# S100A4 MyoIIA – blocks human S100A4 binding to myosin IIA peptide; P26447; S100A4/TAMRA-MyoIIA peptide fluorescence polarization; inhibition, % at 10.7 µM; actives 0.14% (n = 360,000); AID 652163;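 active = mean inhibition of at least 70% across replicates, with every replicate also reaching that level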
# Target sequence (P26447 whole entry, looked up): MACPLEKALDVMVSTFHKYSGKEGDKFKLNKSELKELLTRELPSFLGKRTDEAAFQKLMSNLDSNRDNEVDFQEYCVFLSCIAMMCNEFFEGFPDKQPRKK
#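 Material: S100A4 monomer protein | Medium: HEPES pH 7.2 with CaCl2, KCl, NaCl, DTT, Triton | Reagent: Labelled myosin peptide probe, 5 nM | Doses: One dose per compound | Times: 5 min incubation before reading | Benchmarks: Neutral control DMSO, positive control TFP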
# C2C12 statin – suppression of simvastatin myotoxicity | actives 0.78% (n = 330,000) | rescue of ATP level, % at 7.49 µM | C2C12 myotubes + simvastatin, ATP luminescence, 48 h; scaled: DMSO 0, geranylgeraniol control 100;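 active = mean ATP rescue above about 67%, or every replicate alone reaching that limit, limit read from the data, passing the limit was not always enough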;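 note: myotubes were challenged with 10 µM simvastatin during compound exposure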
# SIRT5 inh – blocks human SIRT5 desuccinylation of peptide; inhibition, % at 15 µM; actives 1.1% (n = 330,000); Q9NXA8; Purified SirT5, succinyl-peptide AMC, trypsin-coupled fluorescence; in the data active = inhibition above about 15%
# Target sequence (Q9NXA8 whole entry, looked up): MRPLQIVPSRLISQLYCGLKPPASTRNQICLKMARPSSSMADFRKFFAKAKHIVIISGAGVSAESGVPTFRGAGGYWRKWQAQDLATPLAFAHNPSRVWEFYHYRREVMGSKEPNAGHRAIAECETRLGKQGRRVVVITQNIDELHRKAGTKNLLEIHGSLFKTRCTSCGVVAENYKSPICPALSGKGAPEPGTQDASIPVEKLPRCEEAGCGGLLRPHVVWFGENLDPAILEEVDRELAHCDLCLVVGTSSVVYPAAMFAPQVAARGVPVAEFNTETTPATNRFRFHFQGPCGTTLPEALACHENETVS
# DENV2 CPE – DENV2-induced cell death inhibition; DENV2-infected cells, cytopathic effect rescue, plate reader; AID 651640; CPE inhibition, % at 9.99 µM; actives 1.7% (n = 350,000); in the data active = CPE inhibition above about 20%, passing the limit was not always enough; tested in BHK-21 cells
# PGC1a acetyl inh – PGC1a acetylation modulation, inhibitor mode | actives 0.17% (n = 350,000) | U2OS PGC1a acetylation, AlphaScreen anti-acetyl-lysine; with virally co-expressed GCN5 acetyltransferase | AID 651687 | inhibition, % at 15.6 µM;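 active = every replicate shows inhibition of at least 40%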
# A number is an active result; . = inactive; ? = inconclusive; / = no result shown; ! = not active in a repeat. An excerpt weighted towards active compounds, which were near 2.9% of everything screened.
SMILES,S100A4 MyoIIA,C2C12 statin,SIRT5 inh,DENV2 CPE,PGC1a acetyl inh
O=C1N[C@@H](Cc2ccccc2)[C@@H](c2ccco2)O1,.,.,45,?,/
O=C(Nc1ccc2nc(-c3cccnc3)[nH]c2c1)C1CCCCC1,/,.,/,/,.
COCC(=O)N1CC[C@H]2[C@H](CO)Nc3ccc(C#Cc4ccc(OC)cc4)cc3[C@H]21,.,/,15,29,.
Cc1ccc(-c2nc3ccccc3c(=O)o2)cc1,.,.,16,.,.
C[C@H]1CN([C@@H](C)CO)C(=O)c2cc(N(C)C)ccc2O[C@H]1CN(C)Cc1ccc(C(=O)O)cc1,/,.,.,/,.
CCc1cc2c(=O)c(-c3cnn(-c4ccccc4)c3)c(C)oc2cc1OCC(=O)Nc1ccc(F)c(F)c1,.,/,.,.,/
O=C(NCCO)c1ccc2c3n(nc2c1)-c1ccc(Cl)cc1CO3,/,.,/,/,/
Brc1ccc(/C=N/Nc2nc3ccccc3o2)cc1,.,.,.,.,.
NC(=O)C1CCN(c2nc(-c3ccccc3F)cs2)CC1,.,.,/,.,.
C[C@H](CO)N1C[C@H](C)[C@@H](CN(C)S(C)(=O)=O)Oc2c(NC(=O)c3cnccn3)cccc2C1=O,.,.,.,.,.
C[C@@H]1CN([C@H](C)CO)C(=O)CCCn2nncc2CO[C@@H]1CN(C)C(=O)Cc1ccccc1,.,.,.,33!,.
CCCNC(=O)N1CC2(CN(S(=O)(=O)c3cccc(OC)c3)C2)c2c(n(C)c3cc(OC)ccc23)[C@H]1CO,/,/,/,41,.
C[C@H]1CN([C@@H](C)CO)C(=O)CCCn2nncc2CO[C@H]1CN(C)S(=O)(=O)c1cccc(F)c1,.,.,.,.,.
O=C(c1cc2nc(-c3ccccc3)cc(C(F)(F)F)n2n1)N1CCCC1,.,/,21.3,/,.
COC(=O)NC(=S)Nc1ccc(Oc2ccc(Cl)cc2)c(Cl)c1,.,.,/,/,.
COCC(=O)N1C[C@@H](C)[C@H](OC)CN(C)C(=O)c2cc(NC(=O)c3ccc(F)cc3)ccc2OC[C@@H]1C,.,.,.,?,.
C/C=C/c1cnc2c(c1)C(=O)N([C@H](C)CO)C[C@@H](C)[C@H](CN(C)C(=O)C1CCC1)O2,/,.,/,/,.
C[C@H]1CN([C@@H](C)CO)C(=O)c2cccc(NC(=O)Nc3ccc(F)cc3)c2O[C@@H]1CN(C)C(=O)Nc1ccc(C(F)(F)F)cc1,.,.,.,57.1,.
C[C@@H]1CN([C@@H](C)CO)C(=O)c2cc(C#CC3CCCCC3)cnc2O[C@@H]1CN(C)C(=O)c1ccncc1,.,.,.,.,.
CO[C@H]1CN(C)C(=O)c2cc(NC(=O)CC(F)(F)F)ccc2OC[C@H](C)N(C(C)=O)C[C@H]1C,.,/,.,.,.
Nc1nnc(SCC(=O)Nc2cccc(Cl)c2)s1,.,.,.,50,/
N#Cc1c(Cl)cccc1N1CCSCC1,.,/,.,36.2,/
C=CCC1NS(=O)(=O)OC(COC)C1C (centres undefined),.,.,.,46.1,.
C[C@H]1CN([C@@H](C)CO)S(=O)(=O)c2ccc(C3=CCCC3)cc2O[C@H]1CN(C)C(=O)C1CCC1,.,.,.,20.9,.
CO[C@H]1CN(C)C(=O)c2cc(NC(=O)C3CC3)ccc2OC[C@H](C)N(C(=O)CN2CCOCC2)C[C@@H]1C,.,.,.,.,.
SMILES,S100A4 MyoIIA,C2C12 statin,SIRT5 inh,DENV2 CPE,PGC1a acetyl inh
CN(C)CCCNC(=O)C[C@@H]1C=C[C@@H](NC(=O)c2ccccc2F)[C@@H](CO)O1,.,.,.,.,.
C[C@@H]1CCCCO[C@@H](CN(C)S(=O)(=O)c2ccc(F)cc2)[C@@H](C)CN([C@H](C)CO)C(=O)c2cc(NS(C)(=O)=O)ccc2O1,.,.,.,.,.
CCCN1C[C@@H](C)[C@@H](OC)CN(C)C(=O)c2cc(NC(=O)c3ccccc3)ccc2OC[C@@H]1C,.,.,.,.,.
COc1ccc(CN(C)C[C@H]2Oc3ccc(NC(=O)Cc4ccccc4)cc3C(=O)N([C@@H](C)CO)C[C@@H]2C)cc1,.,.,.,.,.
C[C@H](CO)N1C[C@H](C)[C@@H](CN(C)CC2CCCCC2)Oc2c(NC(=O)CCCCCC(=O)Nc3ccccc3N)cccc2C1=O,.,/,19,.,.
CC(C)(CSc1ncccn1)NS(=O)(=O)c1ccccc1,.,119.6,.,?,.
CC(C)CC#Cc1cnc2c(c1)C(=O)N([C@@H](C)CO)C[C@H](C)[C@H](CN(C)C(=O)Nc1ccccc1F)O2,.,/,.,.,.
Cc1noc(C)c1NC(=O)N(C)C[C@@H]1Oc2c(NC(=O)Nc3ccc(F)cc3)cccc2C(=O)N([C@@H](C)CO)C[C@H]1C,.,.,.,.,.
COCC(=O)N[C@@H]1CC[C@H](CC(=O)NCc2ccccc2OC)O[C@@H]1CO,.,.,16,.,.
COc1cccc(S(=O)(=O)N(C)C[C@@H]2Oc3ncc(-c4cc5ccccc5o4)cc3C(=O)N([C@H](C)CO)C[C@@H]2C)c1,.,.,.,.,.
COc1ccc(OCCOc2ccc(S(=O)(=O)N3CCCC3)cc2[N+](=O)[O-])cc1,.,.,27,.,.
COc1ccc(S(=O)(=O)N2CCCCN3[C@H](C2)[C@@H](c2ccc(C#CC(C)C)cc2)[C@@H]3CO)cc1,.,.,16,.,.
Cc1cc(Br)ccc1SCC(=O)OC/C(O)=C(\C#N)c1nc2ccccc2[nH]1,.,/,21,.,/
O=C1CCCCCCC(=O)[C@H](O)C[C@H](c2ccccc2)O1,.,/,.,50,/
COc1ccc(NC(=O)N(C)C[C@H]2Oc3ccc(NS(=O)(=O)c4c(C)noc4C)cc3C(=O)N([C@@H](C)CO)C[C@H]2C)cc1,.,.,.,.,.
CCCCCCCC1c2c(c(C)c(C)oc2=O)Oc2c(C)c(C)oc(=O)c21,.,.,/,89,.
O=C(Nc1ccc(F)cc1F)C1CC(=O)N(Cc2ccccc2)C1 (centres undefined),.,.,.,?,.
CS(=O)(=O)N1CCCCN2[C@H](CO)[C@H](c3ccc(C4=CCCC4)cc3)[C@@H]2C1,.,/,.,29.4,.
COCC(=O)Nc1ccc2c(c1)[C@@H]1C[C@@H](CC(=O)N3CCOCC3)O[C@@H](CO)[C@@H]1O2,86,.,.,.,.
C[C@@H]1CN([C@@H](C)CO)C(=O)c2cc(NC(=O)NC3CCCCC3)ccc2O[C@@H]1CN(C)Cc1ccc(-c2ccccc2)cc1,.,/,.,.,.
